Assay results from ChEMBL document CHEMBL1132144, “Synthesis of 9-O-substituted derivatives of 9-hydroxy-5, 6-dimethyl-6H-pyrido[4,3-b]carbazole-1-carboxylic acid (2-(dimethylamino)ethyl)amide and their 10- and 11-methyl analogues with improved antitumor activity” (J Med Chem, 1999).

Tests used:
[1] = tested on: Mus musculus; assay: Long-term survivors among 6 mice infected with P388 leukemia, scored on day 60 at 160 mg/kg dose on day 1; assay type: functional
Procedure, shortened: (§1)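 B6D2F1 mice in groups of 6–7 were inoculated ip on day 0 with 10^6 P388 cells. Dihydrochloride salts were dissolved in water and given iv on day 1 or on days 1, 5 and 9. Doses ranged from a low nontoxic dose to a toxic one. Long-term survivors were counted at day 60.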

[2] = tested on: Mus musculus; assay: Percent median survival time of mice intraperitoneally injected with P388 leukemia was determined from tested at 160 mg/kg at day1 dose to that of control; assay type: functional
Procedure, shortened: (§2)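 P388 leukemia in B6D2F1 mice (groups of 6–7), 10^6 cells inoculated ip on day 0. Dihydrochloride salts were dissolved in water and given iv on day 1 or on days 1, 5, 9. Three doses were tested, then five if active. %T/C = median survival treated/control × 100, reported at the optimal dose (no toxic death, weight loss <20%), from one or two representative experiments.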

[3] = tested on: Mus musculus; assay: Long-term survivors among 6 mice infected with P388 leukemia, scored on day 60 at 160 mg/kg dose on day 1, 5, 9; assay type: functional; procedure, shortened: as §1
[4] = tested on: L1210; assay: Inhibition of murine L1210 leukemia cell proliferation measured by the MTT assay; assay type: functional, cell-based; conditions: Mus musculus
Procedure, shortened: (§3)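 Murine L1210 leukemia and B16 melanoma cells were grown in RPMI 1640 with 10% fetal calf serum, 2 mM L-glutamine, penicillin/streptomycin and 10 mM HEPES (pH 7.4). Cells were exposed to nine serial drug dilutions in triplicate for about four doubling times (L1210 48 h, B16 96 h), then read by microculture tetrazolium (MTT) assay. IC50 is the concentration halving optical density versus untreated controls, averaged over ≥2 independent experiments.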

[5] = tested on: Mus musculus; assay: Percent median survival time of mice intraperitoneally injected with P388 leukemia was determined from tested at 160 mg/kg at day1,5,9 dose to that of control; assay type: functional; conditions: route intraperitoneal; procedure, shortened: as §2
[6] = tested on: Mus musculus; assay: Percent median survival time of mice injected with B16 melanoma, at a intraperitoneal compound dose of 20 mg/kg
[7] = tested on: Mus musculus; assay: Long-term survivors among 6 mice infected with P388 leukemia, scored on day 90 at 20 mg/kg dose; assay type: functional
[8] = tested on: B16; assay: Inhibition of murine B16 melanoma cell proliferation measured by the MTT assay; assay type: functional, cell-based; conditions: Mus musculus; procedure, shortened: as §3
[9] = tested on: Mus musculus; assay: Percent median survival time of mice injected with B16 melanoma, at a intraperitoneal compound dose of 10 mg/kg
[10] = tested on: Mus musculus; assay: Percent median survival time of mice injected with P388 leukemia, at a subcutaneous compound dose of 240-320 mg/kg; assay type: functional
[11] = tested on: Mus musculus; assay: Long-term survivors among 12 mice infected with P388 leukemia, scored on day 60 at 240-320 mg/kg dose on day 1; assay type: functional; procedure, shortened: as §1
[12] = tested on: Mus musculus; assay: Long-term survivors among 12 mice infected with B16 melanoma, scored on day 90 at 10 mg/kg dose on days 1-9
[13] = tested on: Mus musculus; assay: Percent median survival time of mice injected with P388 leukemia, at a intravenous compound dose of 80-160 mg/kg
[14] = tested on: Mus musculus; assay: Percent median survival time of mice injected with P388 leukemia, at dose of 20 mg/kg on day 1, 5, 9; assay type: functional; procedure, shortened: as §2
[15] = tested on: Mus musculus; assay: Long-term survivors among 12 mice infected with P388 leukemia, scored on day 60 at 20 mg/kg dose on day 1, 5, 9; assay type: functional; procedure, shortened: as §1
[16] = tested on: Mus musculus; assay: Long-term survivors among 12 mice infected with P388 leukemia, scored on day 60 at 40 mg/kg dose on day 1; assay type: functional; procedure, shortened: as §1
[17] = tested on: Mus musculus; assay: Percent median survival time of mice injected with B16 melanoma, at a intraperitoneal compound dose of 5 mg/kg
[18] = tested on: Mus musculus; assay: Percent median survival time of mice injected with P388 leukemia, at dose of 40 mg/kg on day 1; assay type: functional; procedure, shortened: as §2
[19] = tested on: Mus musculus; assay: Long-term survivors among 21 mice infected with B16 melanoma, scored on day 90 at 5 mg/kg dose
[20] = tested on: Mus musculus; assay: Percent median survival time of mice injected with P388 leukemia, at a subcutaneous compound dose of 160 mg/kg; assay type: functional
[21] = tested on: Mus musculus; assay: Percent median survival time of mice injected with B16 melanoma, at a intraperitoneal compound dose of 20-40 mg/kg
[22] = species: Mus musculus; assay: Long-term survivors among 14 mice infected with B16 melanoma, scored on day 90 at optimal dose on days 1-9
[23] = tested on: Mus musculus; assay: Percent median survival time of mice injected with P388 leukemia, at a intravenous compound dose of 320 mg/kg
[24] = tested on: Mus musculus; assay: Long-term survivors among 14 mice infected with P388 leukemia, scored on day 60 at 320 mg/kg dose on day 1; assay type: functional; procedure, shortened: as §1
[25] = tested on: Mus musculus; assay: Percent median survival time of mice injected with B16 melanoma, at a intraperitoneal compound dose of 1.25 mg/kg
[26] = tested on: Mus musculus; assay: Long-term survivors among 7 mice infected with B16 melanoma, scored on day 90 at 40 mg/kg dose on day 1; assay type: functional
[27] = tested on: Mus musculus; assay: Percent median survival time of mice injected with P388 leukemia, at a intravenous compound dose of 40 mg/kg
[28] = tested on: Mus musculus; assay: Percent median survival time of mice injected with P388 leukemia, at a subcutaneous compound dose of 20 mg/kg; assay type: functional
[29] = tested on: Mus musculus; assay: Long-term survivors among 7 mice infected with P388 leukemia, scored on day 60 at 40 mg/kg dose on day 1; assay type: functional
Procedure, shortened: (§4)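 B6D2F1 mice in groups of 6–7 received 10^6 P388 cells ip on day 0. Dihydrochloride salts dissolved in water were injected iv on day 1 or on days 1, 5 and 9, at three doses and then five. Read-outs were % T/C (median survival treated/control × 100) and long-term survivors on day 60, both at the optimal dose (no toxic death, weight loss <20%).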

[30] = tested on: Mus musculus; assay: Percent median survival time of mice injected with B16 melanoma, at a intraperitoneal compound dose of 80 mg/kg
[31] = tested on: Mus musculus; assay: Long-term survivors among 7 mice infected with P388 leukemia, scored on day 60 at 240 mg/kg dose on day 1; assay type: functional; procedure, shortened: as §4
[32] = tested on: Mus musculus; assay: Long-term survivors among 7 mice infected with B16 melanoma, scored on day 90 at 240 mg/kg dose on day 1; assay type: functional
[33] = tested on: Mus musculus; assay: Percent median survival time of mice injected with P388 leukemia, at a subcutaneous compound dose of 240 mg/kg; assay type: functional
[34] = tested on: Mus musculus; assay: Long-term survivors among 6 mice infected with P388 leukemia, scored on day 60 at 240 mg/kg dose; assay type: functional; procedure, shortened: as §1
[35] = tested on: Mus musculus; assay: Long-term survivors among 6 mice infected with P388 leukemia, scored on day 60 at 160 mg/kg dose; assay type: functional; procedure, shortened: as §1
[36] = tested on: Mus musculus; assay: Percent median survival time of mice intraperitoneally injected with P388 leukemia was determined from tested at 240 mg/kg at day1 dose to that of control; assay type: functional; conditions: route intraperitoneal; procedure, shortened: as §2

`Cc1c2ccnc(C(=O)NCCN(C)C)c2cc2c3cc(OCCCCC(=O)O)ccc3n(C)c12` showed an LTS [1] of 0, a T/C [2] of 107% and an LTS [3] of 0. The IC50 [4] was 4.23 µM, the T/C [5] was 108% and the T/C [6] was 146%. It also gave an LTS [7] of 0 and an IC50 [8] of 3.47 µM.
`Cc1c2ccnc(C(=O)NCCN(C)C)c2cc2c3cc(OC(=O)CCCCC(=O)O)ccc3n(C)c12` was tested, and the T/C [9] was greater than 352%, the T/C [10] was greater than 607% and the IC50 [4] was 0.0208 µM. It also gave an LTS [11] of 16, an LTS [12] of 4 and a T/C [13] greater than 607%. It also gave an IC50 [8] of 0.005 µM.
`Cc1c2c(C(=O)NCCN(C)C)nccc2c(C)c2c1c1cc(OC(=O)CCCC(=O)O)ccc1n2C` was tested, and the T/C [14] was greater than 640%, the LTS [15] was 11 and the LTS [16] was 11. For the same compound, the IC50 [4] was 0.034 µM, the T/C [17] was 202% and the IC50 [8] was 0.0014 µM. The T/C [18] was greater than 640% and the LTS [19] was 0.
For `Cc1c2ccnc(C(=O)NCCN(C)C)c2cc2c3cc(OC(=O)CC(C)(C)CC(=O)O)ccc3n(C)c12`, the T/C [20] was 404%, the T/C [21] was greater than 466% and the IC50 [4] was 0.0027 µM. It also gave an LTS [22] of 5, an IC50 [8] of 0.0037 µM and a T/C [23] greater than 600%. For the same compound, the LTS [24] was 4.
For `Cc1c(OC(=O)CCCCC(=O)O)ccc2c1c1cc3c(C(=O)NCCN(C)C)nccc3c(C)c1n2C`, the T/C [25] was 127%, the IC50 [4] was 0.0247 µM and the LTS [26] was 0. It also gave a T/C [27] of 300%, an IC50 [8] of 0.0064 µM and a T/C [28] greater than 600%. For the same compound, the LTS [29] was 0.
For `Cc1c2ccnc(C(=O)NCCN(C)C)c2cc2c3cc(OC(=O)NCCCC(=O)O)ccc3n(C)c12`, the T/C [20] was 109%, the T/C [30] was 139% and the IC50 [4] was 0.522 µM. The LTS [31] was 0, the LTS [32] was 0 and the T/C [33] was 111%. For the same compound, the IC50 [8] was 0.0457 µM.
`Cc1c2ccnc(C(=O)NCCN(C)C)c2cc2c3cc(OCC(O)CO)ccc3n(C)c12` (stereo unspecified) showed an LTS [34] of 0, an LTS [35] of 0 and an IC50 [4] of 0.5 µM. The T/C [5] was 114%, the T/C [36] was 127% and the T/C [6] was 129%. For the same compound, the IC50 [8] was 0.955 µM.
